Most compounds without a hit are left out; they make up all but 3.5% or so of the library.
MrgX1 antag: antagonists of human MrgX1 receptor, primary screen, HEK293 cells, Fluo-4 calcium flux. Mas-related G-protein coupled receptor member X1 (Homo sapiens), Q96LB2. BAM8-22 antagonism; hits give low values. B-score at 10 µM. hit rate 1.3% among 310,000;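 active means calcium-response B-score plate-corrected more than 3 library SD below zero, starting fluorescence within 5 deviations, no agonist response on first addition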;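 further: peak minus trough fluorescence over baseline after final BAM8-22 challenge near maximal dose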
Target sequence (Q96LB2 whole entry, looked up): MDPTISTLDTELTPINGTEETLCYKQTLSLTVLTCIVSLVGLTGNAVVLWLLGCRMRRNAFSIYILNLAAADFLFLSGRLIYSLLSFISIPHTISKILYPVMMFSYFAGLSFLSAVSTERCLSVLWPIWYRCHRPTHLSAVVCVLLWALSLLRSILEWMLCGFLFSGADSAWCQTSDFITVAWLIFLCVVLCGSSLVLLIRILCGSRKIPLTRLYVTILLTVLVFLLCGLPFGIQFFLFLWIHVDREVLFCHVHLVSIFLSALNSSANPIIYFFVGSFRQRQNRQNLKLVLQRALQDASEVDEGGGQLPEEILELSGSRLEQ
MrgX1 allo act: positive allosteric modulators of MrgX1, primary screen, HEK293 cells, Fluo-4 calcium flux; FDSS; hits give high values; B-score at 10 µM; hit rate 0.63% among 310,000; AID 588675, 2011;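 active means plate-corrected calcium response at least 3 library SD above typical, normal starting fluorescence, not activating the receptor alone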;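 further: compound read alongside a low EC10 to EC30 dose of BAM8-22 agonist; peak minus trough fluorescence over baseline measured at the second addition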
MrgX1 agonist: agonists of human MrgX1 receptor, primary screen, HEK293 cells, Fluo-4 calcium flux; Mas-related G-protein coupled receptor member X1 (Homo sapiens), Q96LB2; Fluo-4 calcium fluorescence, agonist mode; hits give high values; B-score at 10 µM; hit rate 0.44% among 310,000; AID 588627, 2011;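 active means calcium response B-score plate-corrected fluorescence ratio at least 3 library SD, with starting fluorescence B-score inside 5 SD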
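Test system: HEK293 cells stably expressing human MrgX1 receptor; amount: 15,000 cells per well; doses: compound delivered in addition one of three; times: overnight plating before 1 h dye loading; detection: Fluo-4 NW calcium-flux fluorescence, kinetic read; read-out basis: B-scored fluorescence response ratio; controls: positive and negative controls per plate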
RGS4 pot: RGS4 potentiators or activators, primary screen, cell-based, HEK293 M3R inducible RGS4, calcium flux; carbachol calcium flux Fluo4; hits give low values; hit rate 0.92% among 310,000; B-score at 10 µM;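 active means B-score of the integrated calcium signal more than 4 SD below the library mean, with starting fluorescence not abnormally high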;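 further: negative B-score means reduced calcium response which marks RGS4 activation or potentiation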
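Reagent: ECmax carbachol challenge; Test system: M3R-expressing HEK293 line, RGS4 induced by doxycycline; Schedule: overnight RGS4 induction, 30 min dye load 37 °C, 20 min compound RT; Detection: calcium dye Fluo4 fluorescence; Read-out: Agonist-evoked peak-minus-minimum fluorescence over baseline, integrated ratio, B score.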
RGS4 block: RGS4 inhibitors, primary screen, cell-based, HEK293 M3R inducible RGS4, calcium flux; hit rate 0.45% among 310,000; Fluo-4 calcium flux; hits give high values; triggered by carbachol at its EC20; B-score at 10 µM; Regulator of G-protein signaling 4 (Homo sapiens), P49798; AID 463165, 2010;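 active means B-score, a plate-corrected calcium signal, over three deviations above library mean, with baseline fluorescence within five deviations of library mean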;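 further: RGS4 expression induced by doxycycline in cells with stable M3 receptor; B-score is computed from the integrated fluorescence ratio over baseline after carbachol; higher B-score means a larger calcium signal and so more RGS4 inhibition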
Target sequence (P49798 whole entry, looked up): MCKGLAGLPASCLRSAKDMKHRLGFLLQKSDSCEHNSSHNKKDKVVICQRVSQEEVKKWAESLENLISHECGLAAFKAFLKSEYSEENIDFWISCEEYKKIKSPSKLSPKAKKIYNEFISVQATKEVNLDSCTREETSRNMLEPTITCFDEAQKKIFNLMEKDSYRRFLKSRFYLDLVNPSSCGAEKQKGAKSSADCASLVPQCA
MrgX1 PAM conf: MrgX1 positive allosteric modulators, duplicate retest, confirmation, HEK293 cells, Fluo-4 calcium flux; shares compounds with MrgX1 allo act; Fluo-4 calcium fluorescence, FDSS; activation (ratio percentage), % at 10 µM; hit rate 13% among 1,200; AID 602413, 2012;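 active means ratio at least 3 SD above the weak peptide control, stable starting fluorescence, no direct agonism earlier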;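 further: compound followed by low BAM8-22 agonist challenge near EC20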
HEK293 Ca flux: nonspecific calcium signal in parental HEK293, confirmation, counter-screen for MrgX1 antagonist project, parental HEK293 cells, Fluo-4 calcium flux; shares compounds with MrgX1 antag; Fluo-4 calcium fluorescence, FDSS; fluorescence ratio F(max-min)/F0 at 10 µM; hit rate 2% among 4,000; AID 624111, 2012;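 active means duplicate-averaged calcium fluorescence ratio at least three times the standard deviation of buffer wells, a nonspecific response in parental cells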
HEK293 Ca counter: calcium response in parental HEK293 cells, primary screen, counter-screen for MrgX1 allosteric activator project, cell-based, Fluo-4 calcium flux, duplicate. shares compounds with MrgX1 antag. Fluo-4 fluorescence ratio; hits give high values. fluorescence ratio F(max-min)/F0 at 10 µM. hit rate 0.4% among 4,000;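 active means calcium fluorescence ratio, averaged over duplicates, at least 3 SD of the buffer-well ratio, meaning a nonspecific response in receptor-free cells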;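 further: untransfected parental HEK293 lacking MrgX1 used as counterscreen for MrgX1 allosteric activators; fluorescence change taken during the second addition on a kinetic imager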
HEK293 Ca cntr2: calcium response in parental HEK293 cells, primary screen, counter-screen for MrgX1 agonist project, cell-based, Fluo-4 calcium flux, duplicate, agonist mode. hit rate 8.7% among 4,000. Fluo-4 calcium fluorescence (FDSS); hits give high values. fluorescence ratio F(max-min)/F0 at 10 µM. AID 624115, 2012. shares compounds with MrgX1 antag;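 active means calcium fluorescence ratio at least three times the spread of buffer wells, meaning a non-specific response in parental cells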
The depositor's hits bear a star.

COc1ccc2c(c1)c(=O)c(C(=O)c1ccc(C)cc1)cn2CC(=O)Nc1ccc(F)cc1 was read as MrgX1 antag inactive, MrgX1 allo act inactive, MrgX1 agonist inactive, RGS4 pot inactive and RGS4 block inactive.
Cc1ccc(NC(=O)COC(=O)c2ccc(=O)n(Cc3ccccc3)n2)cc1F was read as MrgX1 antag inactive, MrgX1 allo act inactive, MrgX1 agonist inactive, RGS4 pot inactive and RGS4 block inactive.
CN(C)[C@@H]1CCC[C@H]1OC(=O)C(c1ccccc1)c1ccccc1 was read as MrgX1 antag inactive, MrgX1 allo act inactive, MrgX1 agonist inactive, RGS4 pot inactive and RGS4 block inactive.
For Cc1ccc(S(=O)(=O)c2nnn(-c3cccc(F)c3)c2N)cc1 the results were MrgX1 antag inactive, MrgX1 allo act 8.9*, MrgX1 agonist inactive, RGS4 pot inactive, RGS4 block inactive, MrgX1 PAM conf inactive, HEK293 Ca flux inactive, HEK293 Ca counter inactive and HEK293 Ca cntr2 inactive.
Screening Cc1ccccc1-c1nc(CS(=O)(=O)CC(=O)NCCN2CCCC2)c(C)o1 returned MrgX1 antag inactive, MrgX1 allo act inactive, MrgX1 agonist inactive, RGS4 pot inactive and RGS4 block inactive.
Screening CCOc1ccc(CNC(=S)N/N=C/c2ccc(OC)c(OC)c2)cc1 returned MrgX1 antag inactive, MrgX1 allo act inactive, MrgX1 agonist inactive, RGS4 pot inactive and RGS4 block inactive.
Cc1nnnn1/C(=C\c1ccccc1)C(=O)OCC(=O)NC(C)(C)C was read as MrgX1 antag inactive, MrgX1 allo act inactive, MrgX1 agonist inactive, RGS4 pot inactive and RGS4 block inactive.
CN(C)CC(C)(C)CNC(=O)CC1C(=O)NCCN1Cc1ccc(-c2ccccc2)cc1 (centres undefined) was read as MrgX1 antag inactive, MrgX1 allo act inactive, MrgX1 agonist inactive, RGS4 pot inactive and RGS4 block inactive.
C=C/C(C)=C/C[C@H]1C(=C)CCC2[C@](C)(C(=O)O)CCC[C@@]21C (some centres undefined) was read as MrgX1 antag inactive, MrgX1 allo act 7.4*, MrgX1 agonist inactive, MrgX1 PAM conf inactive, HEK293 Ca flux inactive, HEK293 Ca counter inactive and HEK293 Ca cntr2 inactive.
`CCc1n[nH]c(=S)n1/N=C/C(C)=C\c1ccccc1` gave MrgX1 antag inactive, MrgX1 allo act 6.6*, MrgX1 agonist inactive, RGS4 pot inactive, RGS4 block inactive, MrgX1 PAM conf inactive, HEK293 Ca flux inactive, HEK293 Ca counter inactive and HEK293 Ca cntr2 inactive.
For CCCCc1ccc(S(=O)(=O)Nc2ccc(C)c(NS(C)(=O)=O)c2)cc1 the results were MrgX1 antag inactive, MrgX1 allo act 9.7*, MrgX1 agonist inactive, RGS4 pot inactive, RGS4 block inactive, MrgX1 PAM conf inactive, HEK293 Ca flux inactive, HEK293 Ca counter inactive and HEK293 Ca cntr2 inactive.
For Cc1sc2ncnc(N3CCOCC3)c2c1C the results were MrgX1 antag inactive, MrgX1 allo act inactive, MrgX1 agonist inactive, RGS4 pot inactive and RGS4 block inactive.
`Nc1ccc2nc(SCc3cccc(F)c3)sc2c1` gave MrgX1 antag inactive, MrgX1 allo act 9.2*, MrgX1 agonist inactive, RGS4 pot inactive, RGS4 block inactive, MrgX1 PAM conf inactive, HEK293 Ca flux inactive, HEK293 Ca counter inactive and HEK293 Ca cntr2 inactive.
COc1ccc(Nc2nc3ccccc3n3nnnc23)cc1 was read as MrgX1 antag inactive, MrgX1 allo act 13*, MrgX1 agonist inactive, RGS4 pot inactive, RGS4 block inactive, MrgX1 PAM conf inactive, HEK293 Ca flux inactive, HEK293 Ca counter inactive and HEK293 Ca cntr2 inactive.
COc1ccc(NC(=O)c2cccc(C(=O)Nc3ccc(OC)cc3)n2)cc1 was read as MrgX1 antag inactive, MrgX1 allo act 8.8*, MrgX1 agonist inactive, RGS4 pot inactive, RGS4 block inactive, MrgX1 PAM conf inactive, HEK293 Ca flux inactive, HEK293 Ca counter inactive and HEK293 Ca cntr2 inactive.
Screening Cc1sc2ncnc(N3CCCCC3)c2c1C returned MrgX1 antag inactive, MrgX1 allo act 6.8*, MrgX1 agonist inactive, RGS4 pot inactive, RGS4 block inactive, MrgX1 PAM conf inactive, HEK293 Ca flux inactive, HEK293 Ca counter inactive and HEK293 Ca cntr2 inactive.
Screening CNc1nc(Nc2ccc(C(C)=O)cc2)nc(OC(C(F)(F)F)C(F)(F)F)n1 returned MrgX1 antag inactive, MrgX1 allo act 8.6*, MrgX1 agonist inactive, RGS4 pot inactive, RGS4 block inactive, MrgX1 PAM conf inactive, HEK293 Ca flux inactive, HEK293 Ca counter inactive and HEK293 Ca cntr2 inactive.
CC(=O)Nc1ccc(NC(=O)c2ccc(CN3CCc4ccccc4C3)cc2)cc1 was read as MrgX1 antag inactive, MrgX1 allo act inactive, MrgX1 agonist inactive, RGS4 pot inactive and RGS4 block inactive.
`CC(C)CN(C(=O)COC(=O)CNC(=O)c1sc2ccccc2c1Cl)C1CCS(=O)(=O)C1` (centres undefined) gave MrgX1 antag inactive, MrgX1 allo act inactive, MrgX1 agonist inactive, RGS4 pot inactive and RGS4 block inactive.
`CCn1ccnc1CN1CCc2c([nH]c3ccccc23)C1C(C)(C)C` (centres undefined) gave MrgX1 antag inactive, MrgX1 allo act inactive, MrgX1 agonist inactive, RGS4 pot inactive and RGS4 block inactive.
For OCC[C@@H]1C[C@H](O)[C@@H](O)[C@]2(CCc3ccccc3O2)O1 the results were MrgX1 antag inactive, MrgX1 allo act inactive, MrgX1 agonist inactive, RGS4 pot inactive and RGS4 block inactive.
